Published values pooled from the literature.
pIC50: −log10 of the molar value.
Observed: cell growth or viability

COc1ccc(CCc2ccc(-c3c(C)[nH]c(C)c(Cl)c3=O)cc2)cc1  pIC50 (HEK293): < 5.00
C=C(Cl)C(=O)Nc1cc(Nc2nc(Nc3cnn(C)c3)c3sccc3n2)c(OC)cc1N1CCN(C)CC1  pIC50 (NCI-H1975; MTT): 6.97
COc1ccc(F)cc1C(=O)NCc1ccc(-c2nn([C@@H](C)C(F)(F)F)c(N)c2C(N)=O)cc1  pIC50 (Rec1; ATP luminescence; 72 h): 8.51
CC(=O)Oc1ccc2ccc(=O)oc2c1CBr  pIC50 (HEK293; MTT; 36 h): < 4.70
CCN(CC)C(=O)c1ncn2c(=O)n(C)nnc12  pIC50 (T98G; resazurin; 7 days): 3.80
CCOC(=O)c1cn(CC)c2cc(OCc3ccccc3)ccc2c1=O  pIC50 (HEK293): < 5.00
CCC(=O)Nc1cc(Nc2nc(N3CCOCC3)c3sccc3n2)c(OC)cc1N(C)CCN(C)C  pIC50 (NCI-H1975; MTT): < 4.30
Cc1c(NC(=O)c2ccc(C(C)(C)C)cc2)cccc1-c1cn(C)c(=O)c(Nc2ccc(C(=O)N3CCOCC3)cc2)n1  pIC50 (CNE2Z): < 5.00
CC(=O)O[C@H](C)C(=O)CCCCCCC(=O)Nc1ccccc1  pIC50 (HEK293; XTT): 4.44
CC(C)C[C@H](NC(=O)[C@H](Cc1ccccc1)NC(=O)c1cnccn1)B(O)O  pIC50 (MKN-1; ATP luminescence): 8.28
C=CC(=O)Nc1cc(Nc2nc(Nc3cnn(C)c3)c3sccc3n2)c(OC)cc1N(C)CCN(C)C  pIC50 (NCI-H1975; MTT): 5.34
Cc1cc2nc(-c3ccc(C(=O)NC4CCN(Cc5ccccc5)CC4)s3)[nH]c2cc1C  pIC50 (HEK293): < 5.00
C=CC(=O)Nc1cc(Nc2nc(N3CCc4sccc4C3)c3cccnc3n2)c(OC)cc1N1CCC(N(C)C)CC1  pIC50 (NCI-H1975; MTT): 6.82
CCOC(=O)c1c(-c2ccccc2)nc2c(sc3ccccc32)c1O  pIC50 (HEK293): < 5.00
Cn1nnc2c(-c3ccccc3)ncn2c1=O  pIC50 (T98G; resazurin; 7 days): 4.85
C=C(Cl)C(=O)Nc1cc(Nc2nc(N3CCOCC3)c3sccc3n2)c(OC)cc1N(C)CCN(C)C  pIC50 (NCI-H1975; MTT): 6.92
O=C(c1cc(-c2ccco2)[nH]n1)N1CCN(S(=O)(=O)c2ccc(Br)cc2)CC1  pIC50 (HEK293): < 5.00
O=c1cc(CCl)c2c(O)cc(O)cc2o1  pIC50 (HEK293; MTT; 36 h): < 4.70
CNC(=O)c1ncn2c(NCc3c(F)ccc4c3CCO4)ncc(-c3ccccc3)c12  pIC50 (KARPAS-422; 7 days): 7.28
C=C(Cl)C(=O)Nc1cc(Nc2nc(N3CCCC3)c3sccc3n2)c(OC)cc1N(C)CCN(C)C  pIC50 (NCI-H1975; MTT): 6.90
CCCCCCCc1ccc(-c2c(C)[nH]c(C)c(Cl)c2=O)cn1  pIC50 (HEK293): < 5.00
C=CC(=O)Nc1cc(Nc2nc(N3CCc4sccc4C3)c3cccnc3n2)c(OC)cc1N(C)CCN(C)C  pIC50 (NCI-H1975; MTT): 6.22
CC[C@@H](C)[C@H](N)C(=O)N1Cc2ccccc2C1  pIC50 (SET-2; ATP luminescence; 48 h): 6.91
CCC(=O)Nc1cc(Nc2nc(N3CCc4sccc4C3)c3cccnc3n2)c(OC)cc1N1CCOCC1  pIC50 (NCI-H1975; MTT): 5.72
Clc1ccc2c(NN=Cc3cccs3)ccnc2c1  pIC50 (HEK293): < 5.00
